The record followed here is ChEMBL document CHEMBL2417356, “Identification of 2,3-disubstituted pyridines as potent, orally active PDE4 inhibitors” (Bioorg Med Chem, 2013).

Active and inactive are the calls of the source. The rule behind the calls is not given here.

The nature of assay [1]: (§1) Inhibition of Hartley guinea pig eosinophil PDE4 assessed as cAMP hydrolysis by two-step radioisotope method. More on the design: species or system Cavia porcellus. A digest of the protocol:
(§2)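 PDE4 purified from eosinophils of male Hartley guinea pigs (~500 g) given 5 mg polymyxin B. Activity measured by a modified two-step radioisotope method with [3H]cAMP substrate, quantifying hydrolyzed cAMP. IC50 taken as the concentration giving 50% inhibition of hydrolysis, from concentration–response curves. Three experiments per agent.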

A further assay relates to Mus musculus. Put plainly: Antiinflammatory activity in mouse assessed as inhibition ovalbumin-induced eosinophil infiltration into lung at 10 mg/kg, po administered 30 mins prior to ovalbumin challenge followed by once per day compound administration measured after 2 days relative to vehicle-treated control. The assay is classed as functional. A digest of the protocol:
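Male mice, 5 weeks old, OVA-sensitized. Dosed orally 30 min before intranasal OVA challenge and once daily for the next 2 days. Challenge given 7 days after the last sensitizing OVA injection, under anaesthesia. Bronchoalveolar lavage under pentobarbital 3 days post-challenge. BALF diluted 10-fold in Turk's solution and living infiltrated cells counted. % inhibition calculated against vehicle group.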

Assay [2] relates to Cavia porcellus. Put plainly: Bronchodilatory activity in ovalbumin-treated guinea pig at 10 mg/kg, po administered 1 hr prior to ovalbumin challenge relative to vehicle-treated control. The class given is functional. In a few lines:
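Male guinea pigs OVA-sensitized at 3 weeks old, studied 6 weeks later. Anesthetized, tracheally cannulated and ventilated with room air at 60 strokes/min. Air-overflow measured by the Konzett-Rössler method. Bronchospasm induced by i.v. OVA via hind-paw vein. Peak response taken within 10 min of challenge as % of theoretical maximum. Oral dosing 1 h before challenge; % inhibition against vehicle.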

The species named for assay [3] is Cavia porcellus. In words: Inhibition of Hartley guinea pig eosinophil PDE4 assessed as cAMP hydrolysis at 100 nM by two-step radioisotope method relative to control.
For assay [4], the species on record is Cavia porcellus. The assay is described as §1. A digest of the protocol:
as §2

For the compound `N#CCCCOc1cccnc1Sc1cccc(Br)c1`, in assay [1], the IC50 came to 104 nM. Take `Brc1cccc(Sc2ncccc2OCCCc2ccncc2)c1`: the inhibition in vivo at 10 mg/kg in the assay on Mus musculus amounted to 50%. In the assay on Cavia porcellus [2], this compound had an Activity of 77%. Moreover, the inhibition in the assay listed under Cavia porcellus [3] worked out at 80%. Also, the IC50 in assay [1] was found to be 34 nM. With `Brc1cccc(Sc2ncccc2OCCCc2cccnc2)c1`, the inhibition in the assay listed under Cavia porcellus [3] turned out to be 69%. Turning to `Brc1cccc(Sc2ncccc2OCCc2cccnc2)c1`, the inhibition in the assay filed under Cavia porcellus [3] was found to be 60%. As to `O=C(c1cccc(Br)c1)c1ccccn1`, the inhibition result in the assay filed under Cavia porcellus [4] is “inactive”. Consider `COc1ccc(C2CNC(=O)C2)cc1OC1CCCC1` (centres undefined) [ROLIPRAM], for which, in the assay with Mus musculus, the inhibition in vivo at 10 mg/kg was 39%. Besides, in assay [1], the IC50 came to 54 nM. For `Brc1cccc(Sc2ncccc2OCCCCc2ccncc2)c1`, the inhibition in the assay listed under Cavia porcellus [3] worked out at 3%. For the compound `Brc1cccc(Sc2ncccc2OCCc2ccncc2)c1`, the inhibition in the assay filed under Cavia porcellus [3] was 56%. On the same count and under the same terms, under `Brc1cccc(Sc2ncccc2OCCCCc2cccnc2)c1` stands 5%; under `Brc1cccc(Sc2ncccc2OCCCc2ccccn2)c1`, 10%.
